Results as given in ChEMBL document CHEMBL4266056, “Discovery and Pharmacology of a Novel Somatostatin Subtype 5 (SSTR5) Antagonist: Synergy with DPP-4 Inhibition” (ACS Med Chem Lett, 2018).
Active and inactive are the calls of the source. The rule behind the calls is not given here.

Tests used:
[1] = biological target: Voltage-gated inwardly rectifying potassium channel KCNH2 (Homo sapiens, UniProt Q12809); experiment: Inhibition of MK-499 binding to human ERG
[2] = tested on: Mus musculus; experiment: Antidiabetic activity in HFD fed C57BL/6N mouse assessed as increase in plasma insulin levels at 10 mg/kg, po pretreated for 60 mins measured 5 mins post glucose challenge by OGTT; assay type: functional, organism-based
In short: (§1)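 The SSTR5 antagonist was given orally at 10 mg/kg, alone or combined with des-fluoro sitagliptin at 10 mg/kg, ahead of an oral glucose challenge. Blood was sampled 5 min after glucose for circulating total GLP-1, active GLP-1[7-36] amide and plasma insulin.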

[3] = biological target: Voltage-dependent L-type calcium channel subunit alpha-1C (Homo sapiens, UniProt Q13936); experiment: Inhibition of Cav1.2 (unknown origin)
Sequence of Voltage-dependent L-type calcium channel subunit alpha-1C (Q13936 whole entry): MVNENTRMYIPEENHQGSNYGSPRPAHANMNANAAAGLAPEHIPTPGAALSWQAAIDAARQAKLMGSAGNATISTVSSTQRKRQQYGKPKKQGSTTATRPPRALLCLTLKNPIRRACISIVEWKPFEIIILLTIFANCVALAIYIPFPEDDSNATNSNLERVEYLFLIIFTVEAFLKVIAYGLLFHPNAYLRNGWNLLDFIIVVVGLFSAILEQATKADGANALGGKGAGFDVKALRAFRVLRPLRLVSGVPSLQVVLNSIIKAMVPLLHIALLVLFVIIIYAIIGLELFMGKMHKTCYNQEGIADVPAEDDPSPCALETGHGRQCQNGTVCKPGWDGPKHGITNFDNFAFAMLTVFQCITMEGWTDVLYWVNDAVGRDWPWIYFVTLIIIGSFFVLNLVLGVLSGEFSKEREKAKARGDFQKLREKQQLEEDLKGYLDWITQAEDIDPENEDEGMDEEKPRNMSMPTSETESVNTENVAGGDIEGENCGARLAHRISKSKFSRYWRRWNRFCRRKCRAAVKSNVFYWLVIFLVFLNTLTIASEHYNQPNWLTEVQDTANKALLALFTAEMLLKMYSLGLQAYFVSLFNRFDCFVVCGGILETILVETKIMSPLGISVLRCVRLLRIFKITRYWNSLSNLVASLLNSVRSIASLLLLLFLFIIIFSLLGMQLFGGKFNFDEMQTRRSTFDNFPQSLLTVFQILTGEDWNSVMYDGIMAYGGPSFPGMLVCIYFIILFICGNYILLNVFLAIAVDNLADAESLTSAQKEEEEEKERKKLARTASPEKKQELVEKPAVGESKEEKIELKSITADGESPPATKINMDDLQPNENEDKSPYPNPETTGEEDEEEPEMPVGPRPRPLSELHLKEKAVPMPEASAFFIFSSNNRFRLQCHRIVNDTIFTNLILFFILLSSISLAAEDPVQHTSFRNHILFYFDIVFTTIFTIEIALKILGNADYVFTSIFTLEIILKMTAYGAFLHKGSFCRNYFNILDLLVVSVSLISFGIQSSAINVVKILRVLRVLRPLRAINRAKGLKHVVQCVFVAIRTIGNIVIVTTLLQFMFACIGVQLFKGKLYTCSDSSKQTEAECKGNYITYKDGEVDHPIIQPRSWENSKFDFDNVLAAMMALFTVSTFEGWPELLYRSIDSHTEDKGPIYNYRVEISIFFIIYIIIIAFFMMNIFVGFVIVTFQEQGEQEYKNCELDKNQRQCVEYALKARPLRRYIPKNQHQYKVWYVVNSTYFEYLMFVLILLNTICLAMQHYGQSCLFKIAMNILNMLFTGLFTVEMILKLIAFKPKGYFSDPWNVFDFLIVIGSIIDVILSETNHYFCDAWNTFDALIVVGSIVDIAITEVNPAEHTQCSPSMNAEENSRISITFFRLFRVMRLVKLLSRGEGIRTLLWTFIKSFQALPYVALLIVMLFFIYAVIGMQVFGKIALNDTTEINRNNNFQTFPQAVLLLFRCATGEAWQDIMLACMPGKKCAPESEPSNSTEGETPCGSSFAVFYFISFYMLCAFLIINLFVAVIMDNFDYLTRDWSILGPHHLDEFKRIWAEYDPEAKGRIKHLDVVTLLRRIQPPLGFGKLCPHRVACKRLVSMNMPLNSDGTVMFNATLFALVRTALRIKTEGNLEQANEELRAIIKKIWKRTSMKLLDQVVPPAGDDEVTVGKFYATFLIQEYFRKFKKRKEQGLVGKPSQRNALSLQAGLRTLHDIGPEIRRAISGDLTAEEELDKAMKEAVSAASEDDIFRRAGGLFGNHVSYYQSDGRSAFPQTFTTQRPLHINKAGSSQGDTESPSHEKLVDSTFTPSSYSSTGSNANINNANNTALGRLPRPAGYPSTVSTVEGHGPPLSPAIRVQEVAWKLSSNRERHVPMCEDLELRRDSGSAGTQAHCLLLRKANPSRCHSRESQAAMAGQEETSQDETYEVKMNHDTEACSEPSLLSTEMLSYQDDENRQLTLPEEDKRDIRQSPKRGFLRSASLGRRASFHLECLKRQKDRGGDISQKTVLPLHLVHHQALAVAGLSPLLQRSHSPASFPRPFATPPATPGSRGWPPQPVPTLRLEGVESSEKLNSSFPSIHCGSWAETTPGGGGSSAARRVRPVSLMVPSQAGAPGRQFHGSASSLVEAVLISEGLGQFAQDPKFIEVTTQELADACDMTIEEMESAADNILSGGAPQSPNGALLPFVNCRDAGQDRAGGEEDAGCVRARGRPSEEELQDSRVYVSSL

[4] = Drug uptake in C57BL/6N mouse whole blood at 0.3 mg/kg, po measured at 3 hrs; assay type: ADME, organism-based; details: read-out: Drug uptake
In short: (§2)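 Whole-blood compound exposure was measured 3 h after oral dosing (0.03-3 mg/kg) in HFD mice run through the OGTT dose titration. Unbound levels were derived using the plasma free fraction.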

[5] = Fraction unbound in human plasma at 0.1 uM using [3H]-labeled compound; assay type: ADME, cell-free
[6] = biological target: T1, Nuclear receptor subfamily 1 group I member 2 (Homo sapiens, UniProt O75469); experiment: Activation of human PXR; assay type: ADME
T1 sequence (O75469 whole entry): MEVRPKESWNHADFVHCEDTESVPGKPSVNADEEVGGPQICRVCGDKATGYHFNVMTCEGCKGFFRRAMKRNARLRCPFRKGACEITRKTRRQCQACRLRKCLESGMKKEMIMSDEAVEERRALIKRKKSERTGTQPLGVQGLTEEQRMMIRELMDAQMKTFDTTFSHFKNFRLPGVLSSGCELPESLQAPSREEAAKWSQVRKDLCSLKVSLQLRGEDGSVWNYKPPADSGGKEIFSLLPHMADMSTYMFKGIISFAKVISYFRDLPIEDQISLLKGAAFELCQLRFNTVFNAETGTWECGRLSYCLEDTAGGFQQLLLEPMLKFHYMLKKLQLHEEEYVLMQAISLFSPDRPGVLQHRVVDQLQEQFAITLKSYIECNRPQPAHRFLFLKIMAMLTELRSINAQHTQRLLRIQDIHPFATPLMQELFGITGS

[7] = biological target: Cytochrome P450 2D6 (Homo sapiens, UniProt P10635); experiment: Inhibition of human CYP2D6; assay type: ADME
[8] = Solubility of the compound in 10% tween formulation; assay type: physicochemical
[9] = Volume of distribution in rat at 1 mg/kg, iv or 2 mg/kg, po; assay type: ADME, organism-based; details: in vivo
[10] = Unbound plasma concentration in C57BL/6N mouse plasma at 0.1 mg/kg, po measured at 3 hrs; assay type: ADME, organism-based; details: in vivo
[11] = biological target: Somatostatin receptor type 4 (Homo sapiens, UniProt P31391); experiment: Antagonist activity at human SSTR4 expressed in CHO-K1 cell membranes; assay type: functional, cell-based
In short: (§3)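 Counter-screen by filtration membrane binding: competitive displacement of radiolabeled SST-28 from cell membranes expressing human SSTR1, SSTR2, SSTR3 or SSTR4. The IC50 is the mean of at least duplicate experiments within a maximal threefold range.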

[12] = biological target: Cytochrome P450 2C9 (Homo sapiens, UniProt P11712); experiment: Inhibition of human CYP2C9; assay type: ADME
Sequence of Cytochrome P450 2C9 (P11712 whole entry): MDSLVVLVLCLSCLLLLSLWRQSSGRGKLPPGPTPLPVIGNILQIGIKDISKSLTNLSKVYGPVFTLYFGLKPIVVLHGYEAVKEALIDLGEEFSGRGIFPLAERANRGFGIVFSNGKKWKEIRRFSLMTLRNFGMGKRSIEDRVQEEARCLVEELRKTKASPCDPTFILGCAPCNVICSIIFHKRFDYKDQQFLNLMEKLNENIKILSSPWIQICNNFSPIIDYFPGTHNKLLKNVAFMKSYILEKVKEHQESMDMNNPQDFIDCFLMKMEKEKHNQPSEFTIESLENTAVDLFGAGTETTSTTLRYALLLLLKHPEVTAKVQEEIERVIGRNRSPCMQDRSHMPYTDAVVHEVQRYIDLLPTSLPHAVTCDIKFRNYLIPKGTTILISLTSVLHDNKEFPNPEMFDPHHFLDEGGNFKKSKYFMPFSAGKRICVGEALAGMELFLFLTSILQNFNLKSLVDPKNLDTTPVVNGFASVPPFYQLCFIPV

[13] = tested on: Pancreatic islet; experiment: Induction of SST-14 secretion in human pancreatic islets in presence of glucose by ELISA; assay type: functional, cell-based
In short: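 In the same human islet incubations, SST-14 and glucagon secretion were monitored alongside insulin.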

[14] = biological target: Somatostatin receptor type 1 (Homo sapiens, UniProt P30872); experiment: Antagonist activity at human SSTR1 expressed in CHO-K1 cell membranes; assay type: functional, cell-based; in short: as §3
Sequence of Somatostatin receptor type 1 (P30872 whole entry): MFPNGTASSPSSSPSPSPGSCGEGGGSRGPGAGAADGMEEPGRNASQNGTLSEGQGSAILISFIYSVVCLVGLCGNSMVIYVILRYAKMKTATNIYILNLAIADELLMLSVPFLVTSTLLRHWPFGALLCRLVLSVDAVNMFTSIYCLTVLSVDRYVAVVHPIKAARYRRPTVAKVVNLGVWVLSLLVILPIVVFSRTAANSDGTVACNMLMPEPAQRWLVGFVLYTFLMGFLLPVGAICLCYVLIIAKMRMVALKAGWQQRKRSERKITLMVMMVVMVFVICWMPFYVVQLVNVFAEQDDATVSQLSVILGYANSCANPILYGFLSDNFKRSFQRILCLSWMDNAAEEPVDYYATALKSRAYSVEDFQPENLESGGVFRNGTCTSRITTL

[15] = Unbound plasma concentration in C57BL/6N mouse plasma at 3 mg/kg, po measured at 3 hrs; assay type: ADME, organism-based; details: in vivo
[16] = Aqueous solubility of the compound in neutral solution; assay type: physicochemical
[17] = tested on: Mus musculus; experiment: Antidiabetic activity in HFD fed C57BL/6N mouse assessed as decrease in blood glucose AUC at 1 mg/kg administered as single oral dose pretreated for 60 mins followed by glucose challenge measured after 120 mins by OGTT; assay type: functional; set-up: scale not given: the % may be the effect or the level left
In short: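 Oral dose titration (0.03-3 mg/kg) in HFD-fed mice, n=8. Dosing was followed by an oral glucose tolerance test. Net blood glucose AUC was expressed as % reduction versus vehicle, with P values versus vehicle.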

[18] = Drug uptake in C57BL/6N mouse whole blood at 0.1 mg/kg, po measured at 3 hrs; assay type: ADME, organism-based; details: read-out: Drug uptake; in short: as §2
[19] = tested on: Mus musculus; experiment: Antidiabetic activity in HFD fed C57BL/6N mouse assessed as increase in circulating active GLP-1 levels at 10 mg/kg, po cotreated with DPP4 inhibitor des-fluoro sitagliptin pretreated with compound for 60 mins followed by glucose challenge measured after 120 mins by OGTT; assay type: functional, organism-based
[20] = Half life in rhesus monkey at […], iv or 1 mg/kg, po; assay type: ADME, organism-based, Macaca mulatta; details: in vivo
[21] = biological target: Sodium channel protein type 5 subunit alpha (Homo sapiens, UniProt Q14524); experiment: Inhibition of Nav1.5 (unknown origin)
Sequence of Sodium channel protein type 5 subunit alpha (Q14524 whole entry): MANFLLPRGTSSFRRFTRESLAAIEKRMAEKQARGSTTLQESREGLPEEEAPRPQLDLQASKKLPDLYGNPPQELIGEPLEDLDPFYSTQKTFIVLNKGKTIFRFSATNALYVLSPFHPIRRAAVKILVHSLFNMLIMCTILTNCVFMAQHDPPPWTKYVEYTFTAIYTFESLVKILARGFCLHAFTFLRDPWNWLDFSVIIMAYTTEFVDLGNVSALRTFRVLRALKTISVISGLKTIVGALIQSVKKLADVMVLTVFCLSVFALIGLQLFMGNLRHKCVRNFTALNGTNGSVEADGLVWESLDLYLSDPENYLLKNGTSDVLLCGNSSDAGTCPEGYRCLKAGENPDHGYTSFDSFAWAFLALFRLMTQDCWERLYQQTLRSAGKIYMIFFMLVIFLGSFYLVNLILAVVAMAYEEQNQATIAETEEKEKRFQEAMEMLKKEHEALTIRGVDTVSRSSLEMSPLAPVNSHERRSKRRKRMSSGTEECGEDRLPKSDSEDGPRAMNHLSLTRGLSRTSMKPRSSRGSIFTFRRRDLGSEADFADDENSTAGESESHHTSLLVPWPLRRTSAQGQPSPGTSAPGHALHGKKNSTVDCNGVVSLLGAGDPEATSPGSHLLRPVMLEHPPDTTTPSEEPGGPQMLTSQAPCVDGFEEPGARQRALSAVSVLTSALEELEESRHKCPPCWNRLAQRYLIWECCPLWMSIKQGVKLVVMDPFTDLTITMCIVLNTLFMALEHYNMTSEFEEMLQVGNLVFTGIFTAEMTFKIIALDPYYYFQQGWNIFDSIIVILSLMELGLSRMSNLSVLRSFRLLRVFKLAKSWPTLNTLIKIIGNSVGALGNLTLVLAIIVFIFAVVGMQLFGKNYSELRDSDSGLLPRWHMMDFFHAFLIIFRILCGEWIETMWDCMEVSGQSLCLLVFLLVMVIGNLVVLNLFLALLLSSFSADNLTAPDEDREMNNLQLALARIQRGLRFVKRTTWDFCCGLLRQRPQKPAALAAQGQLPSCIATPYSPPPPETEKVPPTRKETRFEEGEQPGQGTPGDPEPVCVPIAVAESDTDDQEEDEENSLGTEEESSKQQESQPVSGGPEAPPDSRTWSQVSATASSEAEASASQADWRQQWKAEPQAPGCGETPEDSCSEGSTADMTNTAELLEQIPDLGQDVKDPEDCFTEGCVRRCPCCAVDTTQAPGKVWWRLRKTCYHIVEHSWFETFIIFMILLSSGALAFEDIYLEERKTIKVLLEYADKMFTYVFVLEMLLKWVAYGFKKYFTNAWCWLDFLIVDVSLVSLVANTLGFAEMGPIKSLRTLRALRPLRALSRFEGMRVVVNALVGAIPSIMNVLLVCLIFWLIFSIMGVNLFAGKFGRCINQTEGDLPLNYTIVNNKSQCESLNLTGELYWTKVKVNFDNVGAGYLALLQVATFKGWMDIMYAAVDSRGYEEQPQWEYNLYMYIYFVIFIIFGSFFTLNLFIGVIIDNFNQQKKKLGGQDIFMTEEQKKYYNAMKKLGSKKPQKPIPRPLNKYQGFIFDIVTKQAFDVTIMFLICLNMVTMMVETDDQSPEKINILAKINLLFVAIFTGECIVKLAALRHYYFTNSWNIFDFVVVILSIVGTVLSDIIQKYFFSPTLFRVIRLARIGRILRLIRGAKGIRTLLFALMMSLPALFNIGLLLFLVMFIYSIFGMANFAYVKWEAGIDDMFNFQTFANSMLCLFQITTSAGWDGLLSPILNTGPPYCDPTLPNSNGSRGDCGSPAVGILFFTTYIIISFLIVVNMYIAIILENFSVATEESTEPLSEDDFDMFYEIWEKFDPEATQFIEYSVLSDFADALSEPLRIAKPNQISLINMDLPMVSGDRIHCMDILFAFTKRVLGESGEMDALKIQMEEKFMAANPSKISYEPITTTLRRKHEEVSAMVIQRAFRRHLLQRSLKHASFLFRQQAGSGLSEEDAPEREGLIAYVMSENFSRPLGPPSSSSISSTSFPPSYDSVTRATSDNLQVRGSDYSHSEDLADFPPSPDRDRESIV

[22] = Volume of distribution in rhesus monkey at […], iv or 1 mg/kg, po; assay type: ADME, organism-based, Macaca mulatta; details: in vivo
[23] = tested on: Mus musculus; experiment: Antidiabetic activity in HFD fed C57BL/6N mouse assessed as increase in circulating active GLP-1 levels at 10 mg/kg, po pretreated for 60 mins measured 5 mins post glucose challenge by OGTT; assay type: functional, organism-based; in short: as §1
[24] = Half life in rat at 1 mg/kg, iv or 2 mg/kg, po; assay type: ADME, organism-based; details: in vivo
In short: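 Rat pharmacokinetics after separate intravenous (1 mg/kg) and oral (2 mg/kg) dosing. Clearance is reported in mL/kg/min and half-life in hours. Oral bioavailability is given as F (%).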

[25] = Unbound plasma concentration in C57BL/6N mouse plasma at 1 mg/kg, po measured at 3 hrs; assay type: ADME, organism-based; details: in vivo
[26] = tested on: Mus musculus; experiment: Antidiabetic activity in HFD fed C57BL/6N mouse assessed as increase in circulating total GLP-1 levels at 10 mg/kg, po pretreated for 60 mins measured 5 mins post glucose challenge by OGTT; assay type: functional, organism-based; in short: as §1
[27] = Oral bioavailability in dog at 1 mg/kg; assay type: ADME, organism-based, Canis lupus familiaris; details: in vivo

For `CCOc1cc(CN2CCC3(CC2)CC(=O)N(c2ccc(C(=O)O)cc2)C3)cc(OCC)c1-c1ccc(F)cc1.O=C(O)C(F)(F)F`, the IC50 [1] was 45 µM, the Activity [2] was “Active” and the IC50 [3] was greater than 15 µM. The concentration at 3 h [4] was 34 nM, the Fu [5] was 2.2% and the Activity [6] was “Not Active”. For the same compound, the IC50 [7] was greater than 50 µM, the solubility [8] was 5300 µg/mL and the Vd [9] was 2.38 L/kg. The “Cp(f)” value [10] was 0.5 nM, the IC50 [11] was greater than 10 µM and the IC50 [12] was greater than 50 µM. For the same compound, the Activity [13] was “inactive”, the IC50 [14] was greater than 10 µM and the “Cp(f)” value [15] was 16.1 nM. It also gave a solubility [16] of 300 µg/mL, an Activity [17] of 74% and a concentration at 3 h [18] of 11 nM. For the same compound, the Activity [19] was “Active”, the half-life [20] was 2 h and the IC50 [21] was greater than 15 µM. For the same compound, the Vd [22] was 1.39 L/kg, the Activity [23] was “Active” and the half-life [24] was 1.9 h. For the same compound, the “Cp(f)” value [25] was 6 nM, the Activity [26] was “Active” and the bioavailability [27] was 72%.
